Screening data deposited in PubChem BioAssay by Broad Institute.
IDH1 mut inh = inhibitors of human IDH1 R132H. O75874. IDH1 R132H reductase, diaphorase/resazurin fluorescence, 60 min. inhibition, % at 10 µM. 0.18% of 70,000 active. AID 624101; in the data active means inhibition above about 34%; inconclusive means no clear call, values can overlap the other calls; inactive means below about 11%;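 further: 0% = DMSO and 100% = no enzyme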
Target sequence (O75874 whole entry R132H): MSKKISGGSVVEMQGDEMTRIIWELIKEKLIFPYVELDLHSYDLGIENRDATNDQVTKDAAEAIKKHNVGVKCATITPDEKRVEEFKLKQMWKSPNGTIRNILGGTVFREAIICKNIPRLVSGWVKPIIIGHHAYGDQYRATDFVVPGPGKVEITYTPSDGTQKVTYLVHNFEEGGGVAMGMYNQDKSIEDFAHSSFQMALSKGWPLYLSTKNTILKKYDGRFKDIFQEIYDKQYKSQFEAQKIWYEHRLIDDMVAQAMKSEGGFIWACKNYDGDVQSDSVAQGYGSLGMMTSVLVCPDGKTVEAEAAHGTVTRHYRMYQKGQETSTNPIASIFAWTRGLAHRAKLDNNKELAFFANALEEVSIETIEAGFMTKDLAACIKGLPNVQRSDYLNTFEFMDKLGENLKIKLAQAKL
Pf Dd2 inh = blocks growth of Plasmodium falciparum Dd2 parasites | P. falciparum Dd2 growth, SYBR Green, 72 h; hits give low values | activity change, % at 10 µM | 2.3% of 94,000 active; in the data active means activity change below about -80%; inconclusive means no clear call, values can overlap the other calls
T cruzi growth-1 = inhibitors of T. cruzi proliferation; T. cruzi beta-gal in NIH3T3, GalScreen luminescence, 90 h; inhibition, % at 8.34 µM; 5.9% of 77,000 active;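 active means mean inhibition above about 93%, with at least 55% of replicates each passing it, limit read from the data, passing the limit was not always enough; inconclusive means only one of those two conditions holds; inactive means neither condition holds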
KDM4C inh = inhibitors of human demethylase GASC-1 KDM4C | 0.15% of 96,000 active | GST-KDM4C 2-372, H3K9me3 peptide, LANCE TR-FRET | inhibition, % at 12.5 µM;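 active means mean replicate inhibition above about 25%, with at least 55% of replicates also reaching it, limit read from the data, passing the limit was not always enough; inconclusive means only one of those two conditions met; inactive means neither condition met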
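System: N-terminal GST-fused human GASC-1 (KDM4C) fragment, residues 2-372; amount: enzyme final amount 10 nM; incubation: reaction 30 min RT, detection step 1 h RT; medium: HEPES buffer, pH 7.5, plus ascorbate; technique: LANCE TR-FRET, Eu antibody, ULight-streptavidin, EDTA, ex 340 nm, em 618/671 nm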
T cruzi growth-2 = inhibitors of T. cruzi proliferation. shares compounds with T cruzi growth-1. T. cruzi beta-gal in NIH3T3, GalScreen luminescence, 90 h. inhibition, % at 8.35 µM. 72% of 5,600 active. AID 651739;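 active means mean replicate inhibition above about 95% and at least 55% of replicates individually reaching it, limit read from the data; inconclusive means only one of the two criteria is met; inactive means neither criterion is met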
T cruzi growth-3 = inhibitors of T. cruzi proliferation | 21% of 5,600 active | T. cruzi beta-gal in NIH3T3, GalScreen luminescence, 90 h | inhibition, % at 2.09 µM | shares compounds with T cruzi growth-1;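 active means mean inhibition above about 95%, with at least 55% of replicates also reaching it, limit read from the data; inconclusive means meets just one of the two conditions; inactive means meets neither condition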;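 further: plate controls were neutral control median for no effect and positive control median for full effect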
NIH3T3 tox = NIH/3T3 (mouse) viability loss. shares compounds with T cruzi growth-1. NIH/3T3 viability, CellTiter-Glo ATP luminescence, 90 h. cytotoxicity (signal decrease), % at 8.35 µM. 14% of 5,600 active. AID 651742;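 active means mean signal decrease across replicates above about 35% based on untreated-well scatter, with enough replicates individually passing, limit read from the data; inconclusive means no rule stated though some were filed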;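 further: 0% = median of neutral control wells and 100% = median of positive control wells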
3T3 cytotox 2 = kills mouse NIH/3T3 fibroblasts. shares compounds with T cruzi growth-1. NIH/3T3 viability, CellTiter-Glo ATP luminescence, 90 h. inhibition, % at 24.9 µM. 56% of 5,600 active;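 active means mean loss of cell viability signal at or above a set limit, and enough replicates individually reaching it; inconclusive means meets only the mean limit or only the replicate share; inactive means meets neither condition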;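 further: 0% = median of neutral control wells and 100% = median of positive control wells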
* hit, by the source's call; u = inconclusive; x = no result shown. An excerpt weighted towards active compounds, which were near 5.8% of everything screened.

SMILES	IDH1 mut inh	Pf Dd2 inh	T cruzi growth-1	KDM4C inh	T cruzi growth-2	T cruzi growth-3	NIH3T3 tox	3T3 cytotox 2
COc1ccc(NC(=O)Nc2cccc3c2O[C@@H](CN(C)Cc2ccc(C(=O)Nc4ccccc4N)cc2)[C@H](C)CN([C@H](C)CO)C3=O)cc1	x	-69.6	u	-0.7	94.4	86.1	14.0	65.4*
COc1cccc(NC(=O)N(C)C[C@H]2Oc3ncc(C#Cc4ccccc4)cc3C(=O)N([C@@H](C)CO)C[C@H]2C)c1	x	-37.1	u	x	104.5*	51.5	2.3	38.3*
COC(=O)COc1ccc2c(=O)c(Oc3cnn(-c4ccccc4)c3)c(C(F)(F)F)oc2c1C	2.3	x	x	x	x	x	x	x
C[C@@H]1CN([C@@H](C)CO)S(=O)(=O)c2ccc(C#Cc3ccccc3F)cc2O[C@H]1CN(C)C(=O)Cc1cccnc1	5.0	-42.7	96.2*	-2.8	104.2*	36.3	33.6	72.7*
OC[C@@H]1Nc2ccc(-c3cccc(F)c3)cc2[C@H]2[C@@H]1CCN2Cc1ccc(F)cc1	x	-67.7	102.6*	-2.1	107.8*	115.3*	26.5	103.0*
O=C(NCCCN1CCOCC1)[C@H]1N[C@H]2c3ccc(C4=CCCCC4)c(=O)n3C[C@H]2[C@@H]1CO	x	6.8	u	-2.4	-18.9	-15.0	-9.3	0.3
C[C@H]1CN([C@@H](C)CO)S(=O)(=O)c2ccc(C#CCN(C)C)cc2O[C@H]1CN(C)C(=O)C1CCC1	-2.8	-6.6	105.0*	6.5	101.9*	91.3	-11.9	-2.5
C[C@@H]1CN([C@H](C)CO)C(=O)c2cc(NC(=O)Nc3ccc(C(F)(F)F)cc3)ccc2O[C@@H](C)CCCCO[C@@H]1CN(C)C(=O)C1CCCCC1	x	-84.4*	120.9*	-0.1	91.8	115.6*	-12.4	23.5
O=C(O)c1ccc(CNC(=O)c2cccnc2C(=O)O)cc1	1.2	x	x	x	x	x	x	x
O=C(CCCCCCC(=O)Nc1ccccc1O)N/N=C/c1cc(Br)cc([N+](=O)[O-])c1O	-0.1	x	x	x	x	x	x	x
CC(C)(O)CCC(=O)C(C)(O)C1C(O)CC2(C)C3CC=C4C(CC(OC5OC(CO)C(O)C(O)C5O)C(O)C4(C)C)C3(C)CCC12C (stereo not given)	-0.1	x	x	x	x	x	x	x
COCC(=O)N1[C@@H](C#N)[C@@H](c2ccc(C#Cc3ccccc3F)cc2)[C@@H]1CO	x	-6.5	105.9*	1.7	88.7	40.9	18.2	94.5*
COc1ccc(C#Cc2ccc([C@@H]3[C@@H](CO)N4CCCCN(C(=O)Nc5ccc(F)cc5)C[C@@H]34)cc2)cc1	x	-29.3	112.5*	-1.5	102.2*	105.6*	3.7	103.6*
CC1=CC(C)(C)N2C(=O)C(=O)c3cc(OC(=O)CN4C(=O)c5ccccc5C4=O)cc1c32	0.1	x	x	x	x	x	x	x
COc1cc2c(cc1OC)CN(C(=O)CSc1ncnc3sc4c(c13)CCC(C)C4)CC2 (stereo not given)	-0.3	x	x	x	x	x	x	x
C[C@@H]1CN([C@@H](C)CO)C(=O)c2cc(NC(=O)Nc3ccc(F)cc3)ccc2O[C@@H](C)CCCCO[C@H]1CN(C)C(=O)C1CCCCC1	2.0	-52.2	82.2	0.1	x	x	x	x
CNC[C@@H]1OCCCC[C@@H](C)Oc2ccc(NC(=O)Nc3ccc4c(c3)OCO4)cc2C(=O)N([C@H](C)CO)C[C@@H]1C	x	24.9	95.5*	1.2	17.9	3.0	9.1	18.4
Cc1cccc(S(=O)(=O)N2C[C@H](O)COC[C@H]3O[C@H](CC(=O)Nc4ccc(-c5ccccc5)cc4)CC[C@@H]32)c1	x	-21.7	u	0.0	104.3*	74.1	23.3	99.4*
O=C(C[C@H]1CC[C@H]2[C@@H](COC[C@@H](O)CN2CC2CCCCC2)O1)NCc1ccc(F)cc1	x	x	-0.7	1.2	x	x	x	x
Cc1ccc(N(CC(=O)Nc2cc(Cl)ccc2C)S(C)(=O)=O)cc1C	-0.5	x	x	x	x	x	x	x
COC(=O)c1ccccc1NC(=O)COc1ccc2ccccc2c1Br	-0.6	x	x	x	x	x	x	x
Cc1noc(C)c1S(=O)(=O)Nc1ccc2c(c1)C(=O)N([C@H](C)CO)C[C@H](C)[C@H](CN(C)C(=O)Nc1ccccc1)OCCCC[C@H](C)O2	1.4	-35.3	37.2	-0.5	x	x	x	x
O=C(COc1ccccc1Cl)Nc1ccccc1NC(=O)c1ccco1	-0.2	x	x	x	x	x	x	x
C[C@@H]1CCCCO[C@H](CN(C)C(=O)Nc2ccc(C(F)(F)F)cc2)[C@H](C)CN([C@@H](C)CO)C(=O)c2cc(NC(=O)NC3CCCCC3)ccc2O1	0.3	-70.6	117.4*	-1.4	109.5*	83.5	7.1	u
